High-throughput results as filed in PubChem.
Hits are enriched below; roughly 2.9% of the tested compounds scored in any of these assays.
PGC1a acetyl inh: lowers PGC1a acetylation signal in U2OS cells; AlphaScreen anti-acetyl-lysine; with virally co-expressed GCN5 acetyltransferase; inhibition, % at 15.6 µM; hit rate 0.17% among 350,000; AID 651687;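 active = every replicate shows inhibition of at least 40%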;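 note: 0% = neutral control wells and 100% = positive control wells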
S100A4 inh HTS: S100A4-myosin IIA interaction inhibition; P26447; S100A4/TAMRA-MyoIIA peptide fluorescence polarization; inhibition, % at 10.7 µM; hit rate 0.14% among 360,000; AID 652163;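 active = mean inhibition of at least 70% across replicates, with every replicate also reaching that level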
Target sequence (P26447 whole entry, looked up): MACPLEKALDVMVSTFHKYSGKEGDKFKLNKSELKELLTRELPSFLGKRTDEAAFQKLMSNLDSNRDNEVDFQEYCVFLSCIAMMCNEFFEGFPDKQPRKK
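Material: S100A4 monomer protein / Buffer or medium: 50 mM HEPES pH 7.2, 10 mM CaCl2, 100 mM KCl / Times: 5 min incubation before reading / Benchmarks: neutral control DMSO, positive control TFP / Reagent: labelled myosin peptide probe, 5 nM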
C2C12 statin: suppressors of simvastatin-induced myotoxicity in C2C12 myotubes; ATP luminescence, 48 h; scaled: DMSO 0, geranylgeraniol control 100; rescue of ATP level, % at 7.49 µM; hit rate 0.78% among 330,000;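 active = mean ATP rescue above about 67%, or every replicate alone reaching that limit, limit read from the data, passing the limit was not always enough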;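 note: myotubes were challenged with 10 µM simvastatin during compound exposure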
DENV2 CPE rescue: inhibitors of DENV2 cytopathic effect; DENV2-infected cells, cytopathic effect rescue, plate reader; CPE inhibition, % at 9.99 µM; hit rate 1.7% among 350,000; in the data active = CPE inhibition above about 20%, passing the limit was not always enough; tested in BHK-21 cells;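 note: 0% = median of neutral control wells and 100% = median of positive control wells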
SIRT5 block: sirtuin-5 (human) deacylase inhibition | Purified SirT5, succinyl-peptide AMC, trypsin-coupled fluorescence | AID 652115 | hit rate 1.1% among 330,000 | inhibition, % at 15 µM; in the data active = inhibition above about 15%
Target sequence (Q9NXA8 whole entry, looked up): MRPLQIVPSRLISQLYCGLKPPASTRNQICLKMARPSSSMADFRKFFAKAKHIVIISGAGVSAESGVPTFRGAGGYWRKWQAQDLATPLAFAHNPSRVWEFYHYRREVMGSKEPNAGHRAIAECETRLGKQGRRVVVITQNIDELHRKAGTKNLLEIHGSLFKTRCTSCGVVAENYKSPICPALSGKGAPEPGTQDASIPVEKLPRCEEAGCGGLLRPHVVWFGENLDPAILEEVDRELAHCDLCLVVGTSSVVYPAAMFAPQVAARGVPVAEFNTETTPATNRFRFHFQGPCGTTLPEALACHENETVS
Starred values were filed as active, the others as inactive; / = no result given; ! = a repeat was not active.

SMILES | PGC1a acetyl inh | S100A4 inh HTS | C2C12 statin | DENV2 CPE rescue | SIRT5 block
Cc1ccc(S(=O)(=O)N(C)C[C@@H]2OCCCC[C@@H](C)Oc3ccc(NC(=O)NC(C)C)cc3C(=O)N([C@@H](C)CO)C[C@@H]2C)cc1 | 10.2 | -11.0 | / | 3.2 | /
O=C(CSc1ccc(-c2ccccc2)nn1)c1cccs1 | 1.7 | 1.0 | / | / | 16.2*
COc1ccc(CCNS(=O)(=O)c2cc3c4c(c2)CCN4C(=O)CC3)cc1OC | / | -5.4 | -13.0 | -6.5 | 1.9
CCCSc1nnc(NC(=O)CSc2sc3c(O)cc(=O)[nH]c3c2C#N)s1 | / | 1.4 | -23.3 | 3.8 | 26.1*
CCn1c(C)cc(/C=C2/SC(=S)N(CC(=O)O)C2=O)c1C | 11.0 | -6.4 | / | / | 15.4*
N#C[C@H]1[C@H](c2ccccc2-c2ccccc2F)[C@H](CO)N1C(=O)Cc1ccccc1 | -13.0 | 14.4 | / | -2.3 | 2.3
COc1ccc(CN(C)C[C@H]2Oc3ccc(NS(=O)(=O)c4ccc(Cl)cc4)cc3CC(=O)N([C@H](C)CO)C[C@H]2C)cc1 | -6.9 | 15.2 | 62.7 | 12.4 | 7.0
CO[C@H]1CN(C)C(=O)c2cc(NC(=O)Cc3ccccc3)ccc2OC[C@H](C)N(C)C[C@@H]1C | / | 2.8 | -8.5 | -0.8 | 0.1
CCOC(=O)C1C(c2cccc(F)c2)NC(=S)NC1(O)C(F)(F)F (stereo unspecified) | -3.4 | / | 98.2* | / | /
COc1ccc(S(=O)(=O)N(C)C[C@H]2Oc3ccc(NC(=O)Nc4ccc(F)cc4)cc3CC(=O)N([C@@H](C)CO)C[C@H]2C)cc1 | -2.8 | / | -4.0 | 23.3* | /
COC(=O)CNC(=O)C1Nc2ccccc2C2C=CCC12 (stereo unspecified) | -10.9 | -2.1 | 0.2 | 15.2 | /
O=C(CN1CCOCC1)NCC[C@H]1CC[C@@H](NS(=O)(=O)c2ccc(Cl)cc2)[C@@H](CO)O1 | 4.0 | 4.8 | -13.2 | 7.2 | 32.3*
C[C@@H]1CN([C@H](C)CO)C(=O)c2cc(NC(=O)Cn3cnnn3)ccc2O[C@H]1CN(C)Cc1ccc(Cl)c(Cl)c1 | 1.2 | 1.5 | -20.9 | -1.5 | -4.5
Cc1sc2nc(SCC(=O)NCc3ccco3)n(Cc3ccccc3)c(=O)c2c1C | -6.1 | / | 113.6* | / | /
COc1ccc(C(=O)N2CCN(S(=O)(=O)c3ccc(C)cc3)CC2)cc1S(=O)(=O)N1CCOCC1 | -9.6 | 2.4 | -2.1 | -4.8 | 20.4*
Fc1cccc(CN2CCN3CCCC3C2C2CCCCC2)c1 (stereo unspecified) | -1.7 | / | 129.0* | / | /
CCC(=O)Nc1ccc2c(c1)OC[C@@H](C)N(C(C)=O)C[C@H](C)[C@@H](OC)CN(C)C2=O | -0.1 | 11.1 | 15.7 | -6.2 | -3.6
CN1CCCCN2[C@H](C1)[C@H](c1ccc(Br)cc1)[C@@H]2CO | 5.4 | 12.1 | -0.6 | -3.3 | -2.1
COc1cccc(S(=O)(=O)N[C@H]2C=C[C@H](CC(=O)NCc3ccncc3)O[C@H]2CO)c1 | 5.4 | 15.7 | / | 28.3* | -10.1
C[C@H]1CN([C@@H](C)CO)C(=O)Cc2cc(NC(=O)Nc3ccc(F)cc3)ccc2O[C@H]1CN(C)C(=O)Nc1ccc2c(c1)OCO2 | -1.6 | -13.0 | 28.2 | -7.3 | -8.1
Cc1ccccc1N(CC(=O)NC1CCCC1)C(=O)CS(=O)CC(=O)Nc1ccc2c(c1)OCO2 (stereo unspecified) | -11.3 | / | 127.0* | / | /
O=C(c1ccccc1F)N1CC2(C1)[C@@H](c1ccccc1)[C@H](CO)N2CC1CC1 | -7.5 | -6.2 | / | 29.6* | -2.7
C[C@@H]1CN([C@@H](C)CO)C(=O)Cc2cc(NS(=O)(=O)c3ccc(F)cc3)ccc2O[C@H]1CN(C)Cc1ccc(Oc2ccccc2)cc1 | -9.7 | 7.6 | 99.3* | 3.2 | -2.5
COC1=CC(=O)OC(c2cccc(Cl)c2)C1 (stereo unspecified) | / | -0.9 | / | -8.5 | -2.6
CN(CC(=O)Nc1ccccc1C(F)(F)F)C(=O)c1ccc(N2C(=O)CCC2=O)cc1 | 2.9 | 0.4 | 21.1 | 1.6 | 16.6*
SMILES | PGC1a acetyl inh | S100A4 inh HTS | C2C12 statin | DENV2 CPE rescue | SIRT5 block
Cc1ccc(S(=O)(=O)Nc2ccc3c(c2)CC(=O)N([C@H](C)CO)C[C@H](C)[C@H](CN(C)Cc2ccc(Cl)c(Cl)c2)O3)cc1 | -0.4 | 3.2 | 5.1 | -3.0 | -3.6
Cc1noc(C)c1NC(=O)Nc1cccc2c1O[C@H](CN(C)C(=O)NC1CCCCC1)[C@@H](C)CN([C@@H](C)CO)C2=O | 3.5 | 13.2 | 7.1 | 0.9 | 0.8
Cc1ccc(C(=O)Cn2c3[n+](c4ccccc42)CC(O)CS3)cc1 (stereo unspecified) | -0.2 | -1.0 | 6.8 | 0.2 | 2.9
CCCc1cc(=O)[nH]c(NCCc2ccccc2)n1 | -12.6 | -1.8 | -17.0 | 2.6 | 0.5
CCCC(=O)N1CCC2(CC1)CN(C(=O)c1ccc(F)cc1)[C@@H](CO)c1[nH]c3cc(OC)ccc3c12 | -0.6 | -7.3 | / | -7.1 | -0.2
O=C(Nc1ccc2c(c1)OCCO2)C1CCN(C(=O)c2ccc(Br)cc2)CC1 | -9.0 | / | 2.9 | / | /
COc1ccc(C(CNC(=O)CCNC(=O)c2ccc(Br)cc2)N2CCOCC2)cc1 (stereo unspecified) | -0.3 | -3.2 | 1.9 | 38.9* | -2.6
Cc1ccc(S(=O)(=O)Nc2ccc3c(c2)C(=O)N([C@@H](C)CO)C[C@@H](C)[C@@H](CN(C)C(=O)Nc2ccc(C(F)(F)F)cc2)OCCCC[C@@H](C)O3)cc1 | -19.7 | -0.5 | / | 3.8 | 15.3*
OC(CN1CCN(c2cccc(Cl)c2)CC1)c1ccc(F)cc1 (stereo unspecified) | 4.8 | 3.4 | 2.6 | 48.9* | 1.2
c1coc(CNc2nc(N3CCCCC3)nc3ccccc23)c1 | -26.1 | / | -28.0 | / | /
COc1ccc(S(=O)(=O)Nc2ccc3c(c2)CC(=O)N([C@H](C)CO)C[C@H](C)[C@H](CN(C)Cc2ccc(C(=O)Nc4ccccc4N)cc2)O3)cc1 | 7.1 | -2.6 | -54.1 | 5.7 | 7.6
O=S(=O)(c1ccc(F)cc1)N1CCCCN2[C@@H](CO)[C@@H](c3ccc(C#CC4CCCC4)cc3)[C@@H]2C1 | -13.0 | -5.2 | / | -2.3 | 22.8*
CCOc1cccc(CN2CCCC(N3CCc4ccccc4C3)C2)c1O (stereo unspecified) | -5.2 | 4.7 | -8.1 | -3.0 | -2.2
COc1ccc2c3c(n(C)c2c1)[C@@H](CO)N(Cc1ccccc1Cl)CC31CN(C(=O)CC2CC2)C1 | -20.8 | 9.1 | / | 14.0 | 11.8
CCN(CC)CCCC(C)Nc1nccc2c(Cl)cccc12 (stereo unspecified) | / | -2.1 | -5.7 | 48.7* | -6.1
Cc1ccc(S(=O)(=O)N(C)C[C@@H]2OCCCC[C@@H](C)Oc3ccc(NS(=O)(=O)c4c(C)noc4C)cc3C(=O)N([C@@H](C)CO)C[C@@H]2C)cc1 | -9.3 | -5.2 | / | -9.6 | 4.6
